Source: PubChem BioAssay
NR2F2 inh – NR2F2 (human) inhibition, primary screen; inhibition, % at 8.6 µM; AID 686940; P24468; HEK293T NGFI-A luciferase reporter, luminescence; 370,000 tested, 0.7% active;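 active = inhibition above a per-plate cutoff, mean inhibition of test wells between control levels plus 3 SD, cut at about 38% in these data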;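 also: cells cotransfected with COUP-TFII expression vector driving the NGFI-A reporter; 0% = median of COUP-TF2 test wells and 100% = reporter-only cells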
NR2E3 ag-1 – agonists of human NR2E3 nuclear receptor | inhibition of corepressor binding, % at 3.98 µM | Q9Y5X4 | AID 602229 | CHO-S Gal4-NCOR/VP16-NR2E3 two-hybrid, luciferase | 360,000 tested, 0.35% active;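 active = inhibition above the mean of all tested compounds plus 3 SD, cut at about 70% in these data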;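 also: 0% = DMSO with NR2E3 transfected cells and 100% = cells lacking NR2E3 construct; higher means lower luciferase signal from less NR2E3 corepressor binding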
Target sequence (Q9Y5X4 whole entry, looked up, the tested form may be a part): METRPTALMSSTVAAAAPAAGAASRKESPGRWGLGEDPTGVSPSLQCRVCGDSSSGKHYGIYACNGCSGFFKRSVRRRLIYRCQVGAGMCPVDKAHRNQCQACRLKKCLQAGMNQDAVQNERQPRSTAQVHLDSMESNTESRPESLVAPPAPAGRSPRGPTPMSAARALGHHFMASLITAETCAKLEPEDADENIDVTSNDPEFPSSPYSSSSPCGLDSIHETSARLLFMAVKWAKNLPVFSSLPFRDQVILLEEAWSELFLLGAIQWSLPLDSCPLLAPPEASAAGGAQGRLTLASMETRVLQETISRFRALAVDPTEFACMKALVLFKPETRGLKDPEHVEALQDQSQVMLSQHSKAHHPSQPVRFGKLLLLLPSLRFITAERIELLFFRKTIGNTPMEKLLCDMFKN
CHT PAM – human CHT allosteric activation | Q9GZV3 | CHT-expressing cells, membrane potential dye, choline EC20; hits give high values; LV-AA mutant CHT in HEK293 cells | B-score at 10 µM | 310,000 tested, 0.49% active;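 active = initial fluorescence not abnormally high and integrated response B-score, plate-corrected, over 3 SD above library mean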
GalR3 antagonist – antagonists of human GalR3; HEK293 GalR3-CNG cAMP membrane potential fluorescence; galR3 body fused to GalR1 C-terminus; 360,000 tested, 0.44% active; inhibition, % at 3 µM; O60755;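 active = inhibition above the screen-wide average plus 3 SD, cut at about 13% in these data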;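 also: forskolin and galanin both at EC90 stimulate the cells; cAMP rise reported by CNG channel membrane potential dye signal; 0% = forskolin plus galanin with DMSO and 100% = forskolin alone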
NR2E3 ag-2 – activates human photoreceptor nuclear receptor NR2E3 | AID 2300 | GST-NR2E3/biotin-RetCOR TR-FRET, 1536-well | inhibition of corepressor binding, % at 4.78 µM | 320,000 tested, 0.12% active;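 active = percent inhibition above the cutoff of mean plus 3 SD of all tested compounds, set per screening campaign, cut at about 20% in these data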;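 also: 0% = DMSO wells and 100% = biotin wells as full block of FRET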
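Material: NR2E3–RetCOR corepressor complex | Quantity: 1.35 nM GST-tagged NR2E3 final | Schedule: 5 h at 4 °C | Replication: Singlicate compound wells | Reagent: RetCOR corepressor, biotinylated, 7 nM | Controls: Biotin wells as high control, 0.6% DMSO wells as low control | Signal: TR-FRET, Eu(K)-anti-GST donor, streptavidin-D2 acceptor, ex 340, em 617/671 nm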
CHT inh – inhibitors of human choline transporter CHT; CHT-expressing cells, membrane potential dye, choline response; hits give low values; B-score at 10 µM; AID 488975; 310,000 tested, 0.86% active;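 active = B-score over 3 SD under the library average, and starting fluorescence ratio not unusually high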;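 also: choline stimulus applied at its EC90 after an EC20 pre-addition; B-score computed on integrated fluorescence ratio after choline addition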
* marks the source's active call; other numbers are inactive results; i = inactive; / = not tested or not shown. Compounds with a hit are over-represented: about 2.3% of the library has one in this group of screens.

SMILES	NR2F2 inh	NR2E3 ag-1	CHT PAM	GalR3 antagonist	NR2E3 ag-2	CHT inh
Cc1ccc(S(=O)(=O)CCC(=O)c2ccc(O)cc2O)cc1	6.5	-1.7	i	-2.8	-2.4	-5.16*
COC(=O)[C@H](C(C)C)N(CCCc1cn(CC2CCCCC2)nn1)S(=O)(=O)c1ccccc1Br	24.4	/	/	/	/	/
O=C1C(NS(=O)(=O)c2cccs2)=C(N2CCN(Cc3ccccc3)CC2)C(=O)c2ccccc21	4.9	-36.0	i	5.2	-0.3	-5.47*
O=C(Nc1nc(-c2ccccc2)cs1)C1CCCN(S(=O)(=O)c2ccccc2)C1 (stereo not given)	44.0*	-7.7	i	-5.0	-0.2	i
COc1ccc(C2/C(=C(\O)c3ccc4c(c3)OCCO4)C(=O)C(=O)N2Cc2cccnc2)cc1OC (stereo not given)	4.5	-26.7	i	-8.2	-2.4	i
CC(COc1ccc(F)cc1)CN1CCC(C(O)(c2ccccc2)c2ccccc2)CC1 (stereo not given)	10.0	/	/	/	/	/
CCCCCC(=O)NC1CCCCN(Cc2ccc(Cl)cc2)C1=O (stereo not given)	-0.8	/	/	/	/	/
COc1ccccc1-c1cc(C(F)(F)F)nc(S(=O)(=O)CCCC(=O)N2CCOCC2)n1	-9.4	-8.8	i	4.0	-1.2	-5.1*
COc1cccc(/C=C2/C(=O)NN(c3ccc(Br)cc3)C2=O)c1O	1.3	-24.2	i	-3.6	/	-6.85*
COc1ccc(C(=O)NC(Cn2ccnc2)C(C)(C)C)cc1OC1CCN(C(C)C)CC1 (stereo not given)	-3.7	5.3	i	0.6	1.4	-8.71*
Cc1cc(NC(=O)CSCC(=O)Nc2ccccc2N2CCCCC2)no1	-4.6	11.3	i	-2.8	0.6	i
CC1=NN(c2ccccc2)C(=O)C1C=Nc1ccccc1O (stereo not given)	/	-27.7	i	/	2.7	-5.21*
COc1ccccc1NC1=C(NC(C)=O)C(=O)c2ccccc2C1=O	-14.5	-4.8	/	-6.1	/	/
C=CCn1c(=O)c(C#N)cc2c(=O)n3ccccc3nc21	1.9	-11.2	7.25*	3.5	2.9	i
O=C(Nc1ccc2nc(N3CCOCC3)sc2c1)c1ccc(F)cc1	-3.7	-3.5	/	1.2	-0.2	/
CCc1ccc(CNC(=O)c2ccc(OC)c(OC3CCN(C(C)C)CC3)c2)nc1	3.7	-17.6	i	-2.6	1.1	-9.6*
COC(=O)[C@@]12CCCCC3=C1N(CCC3)C(=O)[C@H]2CC(=O)N1CCN(C(=O)c2ccco2)CC1	0.9	/	/	/	/	/
COCCNc1nc(N)c([N+](=O)[O-])c(NC2CCCCC2)n1	7.3	-9.9	i	-3.7	-4.4	i
CC(=O)c1ccccc1NC(=O)c1ccc2c(c1)NC(=O)C(C)S2 (stereo not given)	-54.9	-55.4	i	-1.5	1.5	i
Cc1cccc(Cn2cc(CN3CC(N(C)CCCOC(=O)c4cc(C)cc(C)c4)CS3(=O)=O)nn2)c1 (stereo not given)	32.9	/	/	/	/	/
COc1cc(/C=C2/C(=O)NN(c3ccc(F)cc3)C2=O)cc(Cl)c1O	10.1	-25.2	i	2.8	-1.6	-4.95*
Cc1cc(C)n2nc(C(=O)N/N=C/c3ccccc3Cl)nc2n1	9.1	-11.9	i	-3.2	3.8	i
O=C(c1cc(Cl)ccc1F)N1CCCC(c2nc(-c3cccs3)no2)C1 (stereo not given)	6.2	/	/	/	/	/
CC1=NN(c2ccc(Br)cc2)C(=O)/C1=C/c1ccc(-c2ccccc2C(=O)O)o1	2.0	7.8	i	-9.2	1.7	-7.23*
COc1ccc(NC(=S)Nc2cc(C)cc(C)n2)cc1OC	2.5	-7.0	i	3.0	1.7	i
